Data as given in ChEMBL document CHEMBL1154833, “Curcuminoid analogs with potent activity against Trypanosoma and Leishmania species” (Eur J Med Chem, 2010).

Columns and labels:
[1] = tested on: Trypanosoma brucei brucei; assay: Antitrypanosomal activity against Trypanosoma brucei brucei 427 after 48 hrs by alamar blue assay; format: functional, organism-based
[2] = tested on: Trypanosoma brucei brucei; assay: Antitrypanosomal activity against diminazene-resistant Trypanosoma brucei brucei deltaTbat1-KO after 48 hrs by alamar blue assay; format: functional, organism-based
[3] = tested on: Trypanosoma brucei brucei; assay: Antitrypanosomal activity against multidrug-resistant Trypanosoma brucei brucei B48 after 48 hrs by alamar blue assay; format: functional, organism-based; conditions: B48, 48 h
[4] = tested on: Leishmania major; assay: Antileishmanial activity against Leishmania major Friedlin promastigotes after 48 hrs by alamar blue assay; format: functional, organism-based
Method in brief: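 L. major Friedlin promastigotes grown in HOMEM with 10% FBS at 25 °C. Alamar Blue fluorescence assay in 96-well plates. 3–6 independent experiments unless noted.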

[5] = tested on: Leishmania mexicana; assay: Antileishmanial activity against Leishmania mexicana MNYC/BZ/62/M379 amastigotes after 48 hrs by alamar blue assay; format: functional, organism-based
Method in brief: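 Axenic L. mexicana MNYC/BZ/62/M379 amastigotes kept at 33 °C under CO2 in Schneider's Drosophila medium with 20% FBS and 0.3% gentamycin. Alamar Blue fluorescence read-out.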

[6] = tested on: HEK293; assay: Cytotoxicity against HEK293 cells after 16 hrs by alamar blue assay; format: cell-based, Homo sapiens
Method in brief: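 HEK293T cells grown in DMEM-based medium with 10% newborn bovine serum at 37 °C, 5% CO2. Doubling dilutions of compound added for 16 h, then resazurin added. Fluorescence read at emission 590 nm after a further 24 h.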

[7] = tested on: Trypanosoma evansi; assay: Antitrypanosomal activity against Trypanosoma evansi ITMAV170475 after 48 hrs by alamar blue assay; format: functional, organism-based; conditions: ITMAV170475, 48 h
Method in brief: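 Culture-adapted T. evansi ITMAV170475 seeded at 1.5 ×10⁵ trypanosomes/ml in HMI9/20% FBS. Exposed to compound for 48 h, then incubated with Alamar Blue for 24 h, all at 37 °C under CO2. Assay validated against hemocytometer cell counts. EC50 from a variable-slope sigmoid fit.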

[8] = Trypanosoma brucei, 427, 48 h, read-out: EC50
[9] = Leishmania major, Friedlin, 48 h, read-out: EC50
[10] = Leishmania mexicana, MNYC/BZ/62/M379, 48 h, read-out: EC50
[11] = Homo sapiens, HEK293, 16 h, read-out: EC50

Row | SMILES | EC50 [1, 8] | EC50 [2] | EC50 [3] | EC50 [4, 9] | EC50 [5, 10] | EC50 [6, 11] | EC50 [1] | EC50 [4] | EC50 [5] | EC50 ([6]; hek293) | EC50 [7]
1 | COc1cc(/C=C/C(=O)CC(=O)/C=C/c2ccc(OCC=C(C)C)cc2)ccc1OCC=C(C)C | 1.9 µM | 2.9 µM | 3.1 µM | 48 µM | 27 µM | > 500 µM | – | – | – | – | –
2 | N=C(N)c1ccc(OCCCCCOc2ccc(C(=N)N)cc2)cc1 [PENTAMIDINE] | – | – | 0.67 µM | 3.8 µM | 16 µM | – | – | – | – | – | –
3 | COc1cc(/C=C/C(=O)CC(=O)/C=C/c2cc(OC)c(O)c([N+](=O)[O-])c2)ccc1O | 15 µM | 18 µM | 25 µM | 28 µM | 14 µM | 82 µM | – | – | – | – | –
4 | COc1cc(/C=C/C(=O)CC(=O)/C=C/c2ccc(OCCO)c(OC)c2)ccc1OCCO | 1.8 µM | 2.3 µM | 1.6 µM | 33 µM | 37 µM | 20 µM | – | – | – | – | –
5 | COc1cc(/C=C/C=C/C(=O)CCc2ccc(O)c(OC)c2)ccc1O | 4.1 µM | 9.7 µM | 2.2 µM | 30 µM | 22 µM | 76 µM | – | – | – | – | –
6 | COc1cc(/C=C/C=C/C(=O)/C=C/c2ccc(O)c(OC)c2)ccc1O | 1.1 µM | 1.4 µM | 0.58 µM | 7.4 µM | 4.8 µM | 22 µM | – | – | – | – | –
7 | COc1ccc(/C=C/C(=O)CC(=O)/C=C/c2ccc(O)c(OC)c2)cc1 | 1.7 µM | 2 µM | 2.1 µM | 23 µM | 38 µM | 79 µM | – | – | – | – | –
8 | O=C(/C=C/c1ccc(OC(=O)c2ccccc2)cc1)CC(=O)/C=C/c1ccc(OC(=O)c2ccccc2)cc1 | – | – | – | – | – | – | ND(Insoluble) | ND(Insoluble) | ND(Insoluble) | ND(Insoluble) | –
9 | O=C(/C=C/c1ccc(O)c(O)c1)CC(=O)/C=C/c1ccc(O)c(O)c1 | 1.8 µM | 2.5 µM | 3.4 µM | 26 µM | 12 µM | 39 µM | – | – | – | – | –
10 | O=C(/C=C/c1ccc(O)cc1)CC(=O)/C=C/c1ccc(OC(=O)c2ccccc2)cc1 | 4.1 µM | 10 µM | 12 µM | 60 µM | > 100 µM | 270 µM | – | – | – | – | –
11 | CCCCCOc1ccc(CC/C=C/C(=O)CCc2ccc(OCCCCC)c(OC)c2)cc1OC | 1.1 µM | 1.2 µM | 1.8 µM | 6.6 µM | 53 µM | 43 µM | – | – | – | – | –
12 | COc1cc(/C=C/C(=O)CC(=O)/C=C/c2ccc(OC(C)=O)cc2)ccc1OC(C)=O | 1.5 µM | 2 µM | 0.92 µM | > 100 µM | 43 µM | 49 µM | – | – | – | – | –
13 | N=C(N)c1ccc(/N=N/Nc2ccc(C(=N)N)cc2)cc1 [DIMINAZENE] | 0.12 µM | 2.4 µM | 1 µM | – | – | – | – | – | – | – | 0.018 µM
14 | COc1cc(CCC(O)CC(O)CCc2ccc(O)c(OC)c2)ccc1O (centres undefined) [OCTAHYDROCURCUMIN] | 78 µM | 61 µM | > 100 µM | > 100 µM | > 100 µM | – | – | – | – | – | –
15 | COc1ccc(CCC(=O)CC(O)CCc2ccc(OC)c(OC)c2)cc1OC (centres undefined) | – | – | – | 41 µM | > 100 µM | 370 µM | – | – | – | – | –
16 | COc1ccc(/C=C/C(=O)CC(=O)/C=C/c2ccc(OC)c(OC)c2)cc1 | 1.6 µM | 1.9 µM | 1.9 µM | 23 µM | 61 µM | 690 µM | – | – | – | – | –
17 | CCCOc1ccc(/C=C/C(=O)CC(=O)/C=C/c2ccc(OCCC)c(OC)c2)cc1OC | 1.3 µM | 1.8 µM | 1.6 µM | 28 µM | 34 µM | > 500 µM | – | – | – | – | –
18 | O=C(CCc1ccc(O)c(O)c1)CC(=O)CCc1ccc(O)c(O)c1 [DIDEMETHYLTETRAHYDROCURCUMIN] | 1.9 µM | 1.5 µM | 1.7 µM | > 100 µM | 53 µM | 150 µM | – | – | – | – | –
19 | COc1cc(/C=C/C(O)=C/C(=O)/C=C/c2ccc(O)cc2)ccc1O [DEMETHOXYCURCUMIN] | 4.6 µM | 5.9 µM | 2.2 µM | 37 µM | 37 µM | 40 µM | – | – | – | – | –
20 | COc1cc(/C=C/C(=O)CC(=O)/C=C/c2ccc(OCC=C(C)C)c(OC)c2)ccc1O | 1.4 µM | 1.7 µM | 2 µM | 7.6 µM | 21 µM | > 500 µM | – | – | – | – | –
